ChEMBL document CHEMBL1629494, “New amino acid esters of salicylanilides active against MDR-TB and other microbes” (Eur J Med Chem, 2010)

Legend:
Assay type in all cases: functional
Pichia kudriavzevii [1] = assay: Antifungal activity against Candida krusei E28 after 48 hrs by broth microdilution method; settings: E28, 48 h
Trichosporon beigelii [2] = assay: Antifungal activity against Trichosporon beigelii 1188 after 24 hrs by broth microdilution method; settings: Trichosporon beigelii, 1188, 24 h
Mycobacterium kansasii [3] = assay: Antimycobacterial activity against Mycobacterium kansasii
Candida tropicalis [4] = assay: Antifungal activity against Candida tropicalis 156 after 48 hrs by broth microdilution method; settings: Candida tropicalis, 156, 48 h
Mycobacterium avium [5] = assay: Antimycobacterial activity against multidrug-resistant Mycobacterium avium 330/88 after 21 days by micromethod; settings: 330/88, 504 h
How it was run: (§1)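 Micromethod in Sula semisynthetic medium, with compounds added as DMSO solutions at 1000, 500, 250, 125, 62, 32, 16, 8, 4, 2, 1, 0.5, 0.25. Inoculum dilutions: H37Rv 10^-3; M. avium 330/88 10^-5; M. kansasii 235/80 10^-4; M. kansasii 6509/96 10^-5. Incubated at 37 °C, read at 14 and 21 days, and at 7 days for M. kansasii. MIC was the lowest concentration inhibiting growth.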

[6] = system: Mycobacterium tuberculosis; assay: Antimycobacterial activity against Mycobacterium tuberculosis H37Rv 331/88 after 21 days by micromethod; settings: H37Rv 331/88, 504 h; how it was run: as §1
Lichtheimia corymbifera [7] = assay: Antifungal activity against Absidia corymbifera 272 after 24 hrs by broth microdilution method; settings: Lichtheimia corymbifera, 272, 24 h
Mycobacterium kansasii [8] = assay: Antimycobacterial activity against Mycobacterium kansasii 6509/96 after 14 days by micromethod; settings: 6509/96, 336 h; how it was run: as §1
Escherichia coli [9] = assay: Antibacterial activity against Escherichia coli CCM 4517 after 24 hrs by broth microdilution method; settings: CCM 4517, 24 h
How it was run: (§2)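 Broth microdilution following […], with twofold compound dilutions in Mueller-Hinton bouillon. Incubated 24 and 48 h at 35 °C in the dark in a humid atmosphere. MIC (IC80) was taken as ≥80% growth reduction versus control, read visually and photometrically.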

Staphylococcus aureus [10] = assay: Antibacterial activity against Staphylococcus aureus CCM 4516/08 after 48 hrs by broth microdilution method; settings: CCM 4516/08, 48 h; how it was run: as §2
Enterococcus sp. [11] = assay: Antibacterial activity against Enterococcus sp. J14365/08 after 24 hrs by broth microdilution method; settings: J14365/08, 24 h; how it was run: as §2
Lichtheimia corymbifera [12] = assay: Antifungal activity against Absidia corymbifera 272 after 48 hrs by broth microdilution method; settings: Lichtheimia corymbifera, 272, 48 h
Mycobacterium kansasii [13] = assay: Antimycobacterial activity against Mycobacterium kansasii 235/80 after 14 days by micromethod; settings: 235/80, 336 h; how it was run: as §1
Candida albicans [14] = assay: Antifungal activity against Candida albicans ATCC 44859 after 48 hrs by broth microdilution method; settings: ATCC 44859, 48 h
Nakaseomyces glabratus [15] = assay: Antifungal activity against Candida glabrata 20/I after 48 hrs by broth microdilution method
Mycobacterium kansasii [16] = assay: Antimycobacterial activity against Mycobacterium kansasii 6509/96 after 21 days by micromethod; settings: 6509/96, 504 h; how it was run: as §1
Candida albicans [17] = assay: Antifungal activity against Candida albicans ATCC 44859 after 24 hrs by broth microdilution method; settings: ATCC 44859, 24 h
Staphylococcus aureus [18] = assay: Antibacterial activity against Staphylococcus aureus CCM 4516/08 after 24 hrs by broth microdilution method; settings: CCM 4516/08, 24 h; how it was run: as §2
Mycobacterium avium [19] = assay: Antimycobacterial activity against Mycobacterium avium
Klebsiella pneumoniae [20] = assay: Antibacterial activity against Klebsiella pneumoniae D11750/08 after 24 hrs by broth microdilution method; settings: D11750/08, 24 h; how it was run: as §2
[21] = system: Mycobacterium tuberculosis; assay: Antimycobacterial activity against Mycobacterium tuberculosis H37Rv 331/88 after 14 days by micromethod; settings: H37Rv 331/88, 336 h; how it was run: as §1
Nakaseomyces glabratus [22] = assay: Antifungal activity against Candida glabrata 20/I after 24 hrs by broth microdilution method
Mycobacterium kansasii [23] = assay: Antimycobacterial activity against Mycobacterium kansasii 6509/96 after 7 days by micromethod; settings: 6509/96, 168 h; how it was run: as §1
[24] = system: Trichophyton mentagrophytes; assay: Antifungal activity against Trichophyton mentagrophytes after 48 hrs by broth microdilution method
Aspergillus fumigatus [25] = assay: Antifungal activity against Aspergillus fumigatus 231 after 24 hrs by broth microdilution method; settings: Aspergillus fumigatus, 231, 24 h
Mycobacterium kansasii [26] = assay: Antimycobacterial activity against Mycobacterium kansasii 235/80 after 7 days by micromethod; settings: 235/80, 168 h; how it was run: as §1
Mycobacterium avium [27] = assay: Antimycobacterial activity against multidrug-resistant Mycobacterium avium 330/88 after 14 days by micromethod; settings: 330/88, 336 h; how it was run: as §1
Mycobacterium kansasii [28] = assay: Antimycobacterial activity against Mycobacterium kansasii 235/80 after 21 days by micromethod; settings: 235/80, 504 h; how it was run: as §1
Aspergillus fumigatus [29] = assay: Antifungal activity against Aspergillus fumigatus 231 after 48 hrs by broth microdilution method; settings: Aspergillus fumigatus, 231, 48 h
Staphylococcus aureus [30] = assay: Antibacterial activity against methicillin-resistant Staphylococcus aureus H5996/08 after 24 hrs by broth microdilution method; settings: H5996/08, 24 h; how it was run: as §2
Enterococcus sp. [31] = assay: Antibacterial activity against Enterococcus sp. J14365/08 after 48 hrs by broth microdilution method; settings: J14365/08, 48 h; how it was run: as §2
Pichia kudriavzevii [32] = assay: Antifungal activity against Candida krusei E28 after 24 hrs by broth microdilution method; settings: E28, 24 h
[33] = system: Staphylococcus epidermidis; assay: Antibacterial activity against Staphylococcus epidermidis H6966/08 after 24 hrs by broth microdilution method; settings: H6966/08, 24 h; how it was run: as §2
Escherichia coli [34] = assay: Antibacterial activity against Escherichia coli CCM 4517 after 48 hrs by broth microdilution method; settings: CCM 4517, 48 h; how it was run: as §2
[35] = system: Trichophyton mentagrophytes; assay: Antifungal activity against Trichophyton mentagrophytes after 24 hrs by broth microdilution method
Candida tropicalis [36] = assay: Antifungal activity against Candida tropicalis 156 after 24 hrs by broth microdilution method; settings: Candida tropicalis, 156, 24 h
Trichosporon beigelii [37] = assay: Antifungal activity against Trichosporon beigelii 1188 after 48 hrs by broth microdilution method; settings: Trichosporon beigelii, 1188, 48 h
Staphylococcus aureus [38] = assay: Antibacterial activity against methicillin-resistant Staphylococcus aureus H5996/08 after 48 hrs by broth microdilution method; settings: H5996/08, 48 h; how it was run: as §2
[39] = system: Mycobacterium tuberculosis; assay: Antimycobacterial activity against drug-sensitive Mycobacterium tuberculosis
[40] = system: Staphylococcus epidermidis; assay: Antibacterial activity against Staphylococcus epidermidis H6966/08 after 48 hrs by broth microdilution method; settings: H6966/08, 48 h; how it was run: as §2
Klebsiella pneumoniae [41] = assay: Antibacterial activity against Klebsiella pneumoniae D11750/08 after 48 hrs by broth microdilution method; settings: D11750/08, 48 h; how it was run: as §2

Measured: MIC

CC(=O)N[C@@H](Cc1ccccc1)C(=O)Oc1cc(Cl)ccc1C(=O)Nc1ccc(Cl)cc1
1.95 µM: Staphylococcus aureus [18] | Staphylococcus aureus [30] | [33]
3.9 µM: Enterococcus sp. [11]
4 µM: [6] | Mycobacterium kansasii [13] | [21] | Mycobacterium kansasii [23] | Mycobacterium kansasii [26] | Mycobacterium kansasii [28]
15.6 µM: Trichosporon beigelii [2] | Staphylococcus aureus [10] | [35]
7.81 µM: Lichtheimia corymbifera [7] | Lichtheimia corymbifera [12]
125 µM: Klebsiella pneumoniae [41]
1 µM: Mycobacterium kansasii [3] | Mycobacterium avium [19] | [39]
16 µM: Mycobacterium avium [5] | Mycobacterium kansasii [16]
62.5 µM: Klebsiella pneumoniae [20] | Trichosporon beigelii [37]
31.2 µM: Escherichia coli [9] | Candida albicans [17] | [24] | Pichia kudriavzevii [32] | Staphylococcus aureus [38] | [40]
8 µM: Mycobacterium kansasii [8] | Mycobacterium avium [27]
> 125 µM: all other assays above

CC(=O)N[C@@H](Cc1ccccc1)C(=O)Oc1cc(Cl)ccc1C(=O)Nc1ccc(Br)cc1
2 µM: [21] | Mycobacterium kansasii [26]
1.95 µM: Staphylococcus aureus [10] | [40]
0.98 µM: Staphylococcus aureus [18] | Staphylococcus aureus [30] | [33]
4 µM: [6] | Mycobacterium kansasii [8] | Mycobacterium kansasii [13] | Mycobacterium kansasii [23] | Mycobacterium avium [27] | Mycobacterium kansasii [28]
62.5 µM: Lichtheimia corymbifera [12] | Aspergillus fumigatus [25] | Trichosporon beigelii [37]
1 µM: Mycobacterium kansasii [3] | Mycobacterium avium [19] | [39]
8 µM: Mycobacterium avium [5] | Mycobacterium kansasii [16]
125 µM: Enterococcus sp. [31] | Escherichia coli [34]
7.81 µM: Enterococcus sp. [11] | [35] | Staphylococcus aureus [38]
15.6 µM: Trichosporon beigelii [2] | Lichtheimia corymbifera [7] | Escherichia coli [9] | [24]
> 125 µM: all other assays above
